From ChEMBL document CHEMBL4004784, “Antioxidant Hydroanthraquinones from the Marine Algal-Derived Endophytic Fungus Talaromyces islandicus EN-501” (J Nat Prod, 2017)
≈ marks a conversion by molar mass, not a printed value. Calls of active or inactive are those of the source. No cut-off for these calls is given here.

What was measured:
[1] = Antioxidant activity assessed as DPPH radical scavenging activity; type: functional
Procedure, shortened: (§1)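 Radical scavenging of pure compounds against DPPH and ABTS radicals, run by previously published methods and reported as IC50 in μM. Positive controls were BHT for DPPH and ascorbic acid for ABTS.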

Escherichia coli = test: Antimicrobial activity against Escherichia coli EMBLC-1 by XTT assay; type: functional
Procedure, shortened: (§2)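 Microplate assay on bacterial strains supplied by the Institute of Oceanology, Chinese Academy of Sciences, with chloramphenicol as the positive control.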

Edwardsiella tarda = test: Antimicrobial activity against Edwardsiella tarda QDIO-2 by XTT assay; type: functional; procedure, shortened: as §2
Staphylococcus aureus = test: Antimicrobial activity against Staphylococcus aureus EMBLC-2 by XTT assay; type: functional; procedure, shortened: as §2
[2] = Antioxidant activity assessed as ABTS radical scavenging activity; type: functional; procedure, shortened: as §1
A2780 [3] = test: Cytotoxicity against human A2780 cells after 72 hrs by MTT assay; type: functional, cell-based; details: A2780, 72 h
[4] = Cytotoxicity against human A2780cis cells after 72 hrs by MTT assay; type: functional, cell-based
A2780 [5] = test: Cytotoxicity against human A2780 cells at 100 uM after 72 hrs by MTT assay; type: functional, cell-based
A2780cis = test: Cytotoxicity against human A2780cis cells at 100 uM after 72 hrs by MTT assay; type: functional, cell-based

Cc1cc(C(C)(C)C)c(O)c(C(C)(C)C)c1 [BUTYLATED HYDROXYTOLUENE]
IC50 [1]: 61 µM

CO[C@@H]1c2c(O)cc(C)c(O)c2C(=O)[C@@H]2C[C@H](O)C[C@H](O)[C@@H]12
MIC (Escherichia coli): inactive | MIC (Edwardsiella tarda): inactive | MIC (Staphylococcus aureus): 8 µg/mL (≈ 25.9 µM) | IC50 [1]: 30 µM | IC50 [2]: 24 µM | IC50 (A2780 [3]): > 10 µM | IC50 [4]: > 10 µM

O=C(N[C@H](CO)[C@H](O)c1ccc([N+](=O)[O-])cc1)C(Cl)Cl [CHLORAMPHENICOL]
MIC (Escherichia coli): 4 µg/mL (≈ 12.4 µM) | MIC (Edwardsiella tarda): 2 µg/mL (≈ 6.19 µM) | MIC (Staphylococcus aureus): 2 µg/mL (≈ 6.19 µM)

Cc1cc(O)c2c(c1O)[C@H](O)[C@H]1C[C@@H](O)C[C@@H](O)[C@@H]1C2=O
MIC (Escherichia coli): 32 µg/mL (≈ 109 µM) | MIC (Edwardsiella tarda): 64 µg/mL (≈ 217 µM) | MIC (Staphylococcus aureus): 4 µg/mL (≈ 13.6 µM) | IC50 [1]: 42 µM | IC50 [2]: 34 µM | IC50 (A2780 [3]): > 10 µM | IC50 [4]: > 10 µM

O=C1O[C@H]([C@@H](O)CO)C(O)=C1O [ASCORBIC ACID]
IC50 [2]: 16 µM

Cc1cc(O)c2c(c1O)[C@H](O)[C@H]1C[C@@H](O)CC[C@@H]1C2=O
MIC (Escherichia coli): 64 µg/mL (≈ 230 µM) | MIC (Edwardsiella tarda): inactive | MIC (Staphylococcus aureus): 4 µg/mL (≈ 14.4 µM) | IC50 [1]: 12 µM | IC50 [2]: 8.3 µM | IC50 (A2780 [3]): > 10 µM | IC50 [4]: > 10 µM

O=C1c2c(O)cc(CO)c(O)c2[C@H](O)[C@H]2C[C@@H](O)CC[C@H]12
MIC (Escherichia coli): 16 µg/mL (≈ 54.4 µM) | MIC (Edwardsiella tarda): 32 µg/mL (≈ 109 µM) | MIC (Staphylococcus aureus): 2 µg/mL (≈ 6.8 µM) | IC50 [1]: 31 µM | IC50 [2]: 19 µM | Activity (A2780 [5]): Active | Activity (A2780cis): Active

Cc1cc(O)c2c(c1O)[C@H](O)[C@H]1C[C@@H](O)C[C@H](O)[C@@H]1C2=O
MIC (Escherichia coli): 32 µg/mL (≈ 109 µM) | MIC (Edwardsiella tarda): 64 µg/mL (≈ 217 µM) | MIC (Staphylococcus aureus): 4 µg/mL (≈ 13.6 µM) | IC50 [1]: 52 µM | IC50 [2]: 31 µM | IC50 (A2780 [3]): > 10 µM | IC50 [4]: > 10 µM
